Activity calls are given as the source filed them.
What was measured:
[1] = Passive membrane permeability of the compound in phosphate buffered saline assessed as concentration of the compound in acceptor plate at 200 uM incubated for 5 hrs by PAMPA assay based HPLC analysis; assay type: ADME
In short: (§1)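 Precoated trilayer PAMPA, 5 h incubation. Acceptor and donor concentrations measured after 5 h. Permeability and mass retention calculated by a literature method.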

[2] = test system: dengue virus type 2; experiment: Antiviral activity against DENV2 infected in human Huh7 cells assessed as reduction in virus titer in cell supernatant by measuring inhibition of plaque formation using VeroE6 cells at 12.5 uM preincubated with viral infected Huh7 cells for 48 hrs and measured following infection of VeroE6 cells with supernatants for 7 days by plaque assay based crystal violet staining analysis; assay type: functional; conditions: Huh-7, 216 h, time 9 day
In short: (§2)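 Huh-7 cells seeded at 1 × 10⁴/well and incubated overnight. Infected with DENV-2 at MOI 1 for 2 h, then medium changed and compound added. […] Pooled supernatants titred by plaque assay on VeroE6 cells: 10⁻¹ to 10⁻⁶ dilutions, 1 h infection, 7 days, formaldehyde fix, crystal violet.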

[3] = test system: Huh-7; experiment: Cytotoxicity against human Huh-7 cells assessed as reduction in cell viability at 12.5 uM incubated for 48 hrs by CellTiter-Blue assay; assay type: cell-based; conditions: huh-7, 48 h
In short: (§3)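 Viability by CellTiter-Blue in HeLa or Huh-7 cells exposed to compound dilutions. Plates run in parallel with the reporter assay (HeLa) or the virus titer assay (Huh-7).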

[4] = Passive membrane permeability of the compound in phosphate buffered saline assessed as concentration of the compound in donor plate at 200 uM incubated for 5 hrs by PAMPA assay based HPLC analysis; assay type: ADME; in short: as §1
[5] = target: Genome polyprotein (dengue virus type 2) (UniProt P29990); experiment: Inhibition of NS2B-NS3 protease in DENV2proHeLa system assessed as inhibition of luciferase signal at 12.5 uM incubated for 24 hrs by luciferase reporter gene assay; assay type: cell-based; conditions: HeLa
In short: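 Stable DENV2proHeLa cells seeded at 2 × 10⁴/well and dosed immediately, then incubated 24 h at 37 °C. Cells lysed 15 min at room temperature. Luciferase read with coelenterazine (2.75 μM in PBS) injection, luminescence 5 s. Triplicates; percent inhibition calculated relative to untreated control; background from cell-free wells.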

[6] = Passive membrane permeability of the compound in phosphate buffered saline at 200 uM incubated for 5 hrs by PAMPA assay based HPLC analysis; assay type: ADME; conditions: PAMPA, read-out: permeability; in short: as §1
[7] = target: Prothrombin (Homo sapiens) (UniProt P00734); experiment: Inhibition of thrombin in human plasma using Boc-Val-Pro-Arg-AMC as substrate at 25 uM preincubated with enzyme for 15 mins followed by substrate addition and measured for 15 mins by fluorimetric assay; assay type: cell-free; conditions: time 30.0 min
[8] = test system: dengue virus type 2; experiment: Antiviral activity against DENV2 infected in human Huh7 cells assessed as reduction in virus titer in cell supernatant by measuring inhibition of plaque formation using VeroE6 cells preincubated with viral infected Huh7 cells for 48 hrs and measured following infection of VeroE6 cells with supernatants for 7 days by plaque assay based crystal violet staining analysis; assay type: functional, organism-based, Huh-7; conditions: for EC50: Huh-7; for EC90: Huh-7, 216 h, time 9 day; in short: as §2
[9] = Passive membrane permeability of the compound in phosphate buffered saline assessed as mass retention of the compound at 200 uM incubated for 5 hrs by PAMPA assay based HPLC analysis; assay type: ADME; in short: as §1
[10] = target: Genome polyprotein (West Nile virus) (UniProt P06935); experiment: Inhibition of WNV NS2B-NS3 protease expressed in Escherichia coli BL21 lambda(DE3) using FRET substrate preincubated with enzyme for 15 mins in presence of detergent CHAPS followed by substrate addition for 15 mins by fluorescence based analysis; conditions: time 30.0 min
Sequence of Genome polyprotein (West Nile virus) (P06935 whole entry): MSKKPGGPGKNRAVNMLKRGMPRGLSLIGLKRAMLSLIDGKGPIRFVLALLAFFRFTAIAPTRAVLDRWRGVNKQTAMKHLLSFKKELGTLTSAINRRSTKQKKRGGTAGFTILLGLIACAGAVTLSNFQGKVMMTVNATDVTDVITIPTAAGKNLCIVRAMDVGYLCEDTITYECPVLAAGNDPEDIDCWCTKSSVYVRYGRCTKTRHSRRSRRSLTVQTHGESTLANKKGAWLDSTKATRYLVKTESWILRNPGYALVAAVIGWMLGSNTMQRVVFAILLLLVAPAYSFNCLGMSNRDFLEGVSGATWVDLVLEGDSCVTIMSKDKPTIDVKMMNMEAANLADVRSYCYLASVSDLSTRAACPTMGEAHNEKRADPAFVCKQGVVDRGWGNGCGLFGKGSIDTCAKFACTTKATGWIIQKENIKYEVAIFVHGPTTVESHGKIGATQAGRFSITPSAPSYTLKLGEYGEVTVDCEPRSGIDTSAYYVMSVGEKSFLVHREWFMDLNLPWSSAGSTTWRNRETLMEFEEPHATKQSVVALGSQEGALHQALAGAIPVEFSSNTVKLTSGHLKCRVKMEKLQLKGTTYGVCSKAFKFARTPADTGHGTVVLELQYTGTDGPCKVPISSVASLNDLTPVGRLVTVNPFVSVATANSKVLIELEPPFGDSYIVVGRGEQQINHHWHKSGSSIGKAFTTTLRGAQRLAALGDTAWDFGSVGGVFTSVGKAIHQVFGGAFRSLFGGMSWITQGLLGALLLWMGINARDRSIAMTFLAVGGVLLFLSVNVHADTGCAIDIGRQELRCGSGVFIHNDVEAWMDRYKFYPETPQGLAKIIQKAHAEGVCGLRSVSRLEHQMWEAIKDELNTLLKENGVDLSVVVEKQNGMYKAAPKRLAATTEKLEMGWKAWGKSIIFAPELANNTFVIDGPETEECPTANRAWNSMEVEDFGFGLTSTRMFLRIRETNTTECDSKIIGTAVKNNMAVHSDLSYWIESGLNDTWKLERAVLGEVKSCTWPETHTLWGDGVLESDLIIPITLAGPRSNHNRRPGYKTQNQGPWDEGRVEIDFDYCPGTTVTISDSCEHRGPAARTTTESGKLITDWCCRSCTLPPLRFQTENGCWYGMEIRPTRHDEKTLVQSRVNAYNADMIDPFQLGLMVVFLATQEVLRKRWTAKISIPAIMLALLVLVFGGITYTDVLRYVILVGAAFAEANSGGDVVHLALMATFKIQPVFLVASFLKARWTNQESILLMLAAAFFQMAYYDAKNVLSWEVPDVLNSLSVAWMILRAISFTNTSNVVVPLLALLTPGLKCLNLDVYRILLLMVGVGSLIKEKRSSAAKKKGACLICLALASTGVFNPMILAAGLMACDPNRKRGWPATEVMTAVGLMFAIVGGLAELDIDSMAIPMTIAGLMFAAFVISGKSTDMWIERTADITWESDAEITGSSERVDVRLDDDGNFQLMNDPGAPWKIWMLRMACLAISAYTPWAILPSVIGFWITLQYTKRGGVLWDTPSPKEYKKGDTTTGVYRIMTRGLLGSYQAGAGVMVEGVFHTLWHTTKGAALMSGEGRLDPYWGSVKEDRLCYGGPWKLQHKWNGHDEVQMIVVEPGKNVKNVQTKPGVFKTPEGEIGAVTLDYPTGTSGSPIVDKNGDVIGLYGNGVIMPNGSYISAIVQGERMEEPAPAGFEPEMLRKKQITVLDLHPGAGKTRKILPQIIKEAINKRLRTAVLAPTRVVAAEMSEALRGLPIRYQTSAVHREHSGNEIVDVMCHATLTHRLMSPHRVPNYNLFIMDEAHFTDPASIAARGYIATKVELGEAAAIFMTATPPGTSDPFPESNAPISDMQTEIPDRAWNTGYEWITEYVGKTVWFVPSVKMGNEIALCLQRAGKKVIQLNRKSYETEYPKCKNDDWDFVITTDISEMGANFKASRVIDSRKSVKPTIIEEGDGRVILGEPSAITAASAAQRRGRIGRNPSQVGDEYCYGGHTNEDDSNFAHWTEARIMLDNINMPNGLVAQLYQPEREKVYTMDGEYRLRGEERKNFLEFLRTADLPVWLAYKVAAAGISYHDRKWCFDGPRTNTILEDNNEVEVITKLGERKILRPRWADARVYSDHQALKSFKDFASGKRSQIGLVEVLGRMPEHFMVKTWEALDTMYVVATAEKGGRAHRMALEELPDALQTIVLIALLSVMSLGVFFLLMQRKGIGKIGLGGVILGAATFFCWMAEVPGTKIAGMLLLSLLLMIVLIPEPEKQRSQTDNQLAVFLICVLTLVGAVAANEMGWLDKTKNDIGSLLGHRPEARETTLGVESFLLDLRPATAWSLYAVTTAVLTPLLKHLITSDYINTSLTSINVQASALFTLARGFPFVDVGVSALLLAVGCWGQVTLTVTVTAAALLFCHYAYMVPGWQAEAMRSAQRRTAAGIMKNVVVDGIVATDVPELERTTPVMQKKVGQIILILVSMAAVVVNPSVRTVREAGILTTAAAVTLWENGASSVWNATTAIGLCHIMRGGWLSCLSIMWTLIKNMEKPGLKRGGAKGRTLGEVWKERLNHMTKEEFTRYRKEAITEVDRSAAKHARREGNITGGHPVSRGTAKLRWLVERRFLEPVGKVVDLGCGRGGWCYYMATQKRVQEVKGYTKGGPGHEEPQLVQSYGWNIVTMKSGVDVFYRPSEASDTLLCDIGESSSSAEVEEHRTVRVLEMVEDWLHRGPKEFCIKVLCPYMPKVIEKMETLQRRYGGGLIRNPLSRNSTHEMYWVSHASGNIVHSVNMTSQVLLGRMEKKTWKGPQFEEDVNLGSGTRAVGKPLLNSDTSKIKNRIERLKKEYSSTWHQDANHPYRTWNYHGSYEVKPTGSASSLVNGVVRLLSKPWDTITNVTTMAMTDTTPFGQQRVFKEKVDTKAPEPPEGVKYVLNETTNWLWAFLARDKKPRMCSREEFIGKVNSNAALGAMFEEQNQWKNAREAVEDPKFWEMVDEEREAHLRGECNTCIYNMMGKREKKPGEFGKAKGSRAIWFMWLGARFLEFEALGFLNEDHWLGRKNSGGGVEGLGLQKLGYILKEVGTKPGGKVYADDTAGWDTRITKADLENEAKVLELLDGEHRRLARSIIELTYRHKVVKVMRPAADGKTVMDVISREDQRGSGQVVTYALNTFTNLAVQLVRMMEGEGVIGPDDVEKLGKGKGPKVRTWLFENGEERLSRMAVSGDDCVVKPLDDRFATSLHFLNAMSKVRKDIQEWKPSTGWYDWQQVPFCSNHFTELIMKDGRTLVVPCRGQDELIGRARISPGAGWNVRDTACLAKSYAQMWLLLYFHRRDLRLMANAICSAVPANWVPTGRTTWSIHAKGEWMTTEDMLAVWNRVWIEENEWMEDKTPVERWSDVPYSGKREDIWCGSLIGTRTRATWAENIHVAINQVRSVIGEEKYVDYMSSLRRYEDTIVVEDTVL

[11] = Cytotoxicity against human HeLa cells assessed as reduction in cell viability incubated for 24 hrs by CellTiter-Blue assay; assay type: cell-based; in short: as §3
[12] = target: Trypsin (Homo sapiens) (UniProt P07477+P07478+P35030); experiment: Inhibition of trypsin (unknown origin) using Boc-Val-Pro-Arg-AMC as substrate at 50 uM preincubated with enzyme for 15 mins followed by substrate addition and measured for 15 mins by fluorimetric assay; assay type: protein assay; conditions: time 30.0 min
[13] = target: T1, Genome polyprotein (dengue virus type 2, UniProt P29990); experiment: Inhibition of NS2B-NS3 protease in DENV2proHeLa system assessed as inhibition of luciferase signal incubated for 24 hrs by luciferase reporter gene assay; assay type: cell-based, HeLa
In short: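 HeLa cells stably carrying the reporter system, 2 × 10⁴ per well, given inhibitor at seeding and held 24 h at 37 °C. Cells lysed 15 min at room temperature. Luciferase read for 5 s after injecting coelenterazine (2.75 μM in PBS). Triplicate wells per concentration; percent inhibition taken against untreated cells. EC50/EC90 from 4-parameter dose-response fit, background from cell-free wells subtracted.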

[14] = target: Genome polyprotein (dengue virus type 2) (UniProt P29990); experiment: Inhibition of DENV2 NS2B-NS3 protease expressed in Escherichia coli BL21 lambda(DE3) using FRET substrate preincubated with enzyme for 15 mins in presence of detergent CHAPS followed by substrate addition for 15 mins by fluorescence based analysis; conditions: time 30.0 min
[15] = target: Genome polyprotein (dengue virus type 2) (UniProt P29990); experiment: Binding affinity to DENV2 NS2B-NS3 protease expressed in Escherichia coli BL21 lambda(DE3) assessed as quenching of fluorescence of tryptophan residue of the enzyme at 50 uM incubated for 1 hr in presence of aprotinin by tryptophan fluorescence quenching assay
[16] = target: Genome polyprotein (dengue virus type 2) (UniProt P29990); experiment: Binding affinity to DENV2 NS2B-NS3 protease expressed in Escherichia coli BL21 lambda(DE3) assessed as quenching of fluorescence of tryptophan residue of the enzyme incubated for 1 hr by tryptophan fluorescence quenching assay; conditions: dose 10-50 µM
In short: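 Compound added to isolated DENV-2 protease; tryptophan fluorescence quenching monitored across concentrations. Aprotinin added as active-site competitor to test displacement.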

[17] = target: Genome polyprotein (dengue virus type 2) (UniProt P29990); experiment: Competitive inhibition of DENV2 NS2B-NS3 protease expressed in Escherichia coli BL21 lambda(DE3) assessed as increase in Km without change in Vmax using FRET substrate preincubated with enzyme for 15 mins followed by substrate addition for 15 mins by Michaelis-Menten based analysis; conditions: time 30.0 min
[18] = Stability of the compound assessed as bovine pancreas alphachymotrypsin-mediated parent compound depletion by measuring parent compound remaining at 0.1 mg/ml incubated for 120 mins by HPLC analysis; assay type: ADME, Bos taurus; conditions: cattle, bovine pancreas alpha-chymotrypsin, read-out: Stabilty
In short: (§4)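 Compound incubated with α-chymotrypsin or bovine trypsin in buffer for 120 min at 37 °C; parent compound depletion monitored.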

[19] = Stability of the compound assessed as bovine pancreas trypsin-mediated parent compound depletion at 0.1 mg/ml incubated for 120 mins by HPLC analysis; assay type: ADME, Bos taurus; conditions: cattle; for metabolised at 2 h, 0.1 mg/ml: bovine pancreas trypsin, read-out: Drug degradation; in short: as §4
[20] = Selectivity index, ratio of CC50 for human HeLa cells to EC50 for inhibition of NS2B-NS3 protease in DENV2proHeLa system; assay type: toxicity; conditions: read-out: Ratio CC50/EC50
[21] = target: T1, Genome polyprotein; experiment: Competitive inhibition of DENV2 NS2B-NS3 protease expressed in Escherichia coli BL21 lambda(DE3) using FRET substrate preincubated with enzyme for 15 mins followed by substrate addition for 15 mins by Michaelis-Menten based analysis
[22] = target: T1, Genome polyprotein; experiment: Competitive inhibition of DENV2 NS2B-NS3 protease expressed in Escherichia coli BL21 lambda(DE3) using FRET substrate preincubated with enzyme for 15 mins followed by varying concentrations of substrate addition for 15 mins by Cheng-Prusoff plot analysis

Row | Structure (SMILES) | Activity [1] | inhibition at 12.5 µM [2] | Activity [3] | Activity [4] | inhibition [5] | Papp at 5 h, 200 µM [6] | inhibition [7] | EC50 [8] | EC90 [8] | Activity [9] | CC50 at 24 h [11] | inhibition [12] | EC50 [13] | inhibition [14] | other results
1 | N#Cc1ccc(Oc2ccc(C(=O)N[C@H](C(=O)Nc3cccc(C(N)=O)c3)c3ccc(OCc4ccccc4)cc3)cc2)cc1 | 4.5 µM | 88% | < 20% | 177 µM | 79% | 10 nm/s | inactive | 0.66 µM | 8 µM | 9.9% | > 100 µM | inactive | 1 µM | Active | inhibition [10]: Active
2 | NC(=O)c1ccc(CNC(=O)[C@@H](NC(=O)c2ccc(-c3cccs3)s2)c2ccc(OCc3ccccc3)cc2)cc1 |  |  |  |  | 63% |  | inactive |  |  |  | > 100 µM | inactive | 6.2 µM |  | Activity [15]: inactive; Activity [16]: Active
3 | NC(=O)c1cccc(NC(=O)[C@@H](NC(=O)c2ccc(Oc3ccccc3)cc2)c2ccc(OCc3ccccc3)cc2)c1 | 9.5 µM | 100% | < 20% | 164 µM | 83% | 22 nm/s | inactive | 0.66 µM | 7 µM | 15% | > 100 µM | inactive | 0.73 µM | Active | inhibition [17]: Active; remaining at 2 h, 0.1 mg/ml [18]: 70%; metabolised at 2 h, 0.1 mg/ml [19]: 25%; selectivity ratio [20]: > 140; Ki [21]: 5.2 µM; Ki [22]: 6.1 µM
4 | NC(=O)c1cccc(NC(=O)[C@@H](NC(=O)c2ccc(-c3ccco3)cc2)c2ccc(OCc3ccccc3)cc2)c1 | 2.1 µM | 59% | < 20% | 169 µM | 76% | 4.5 nm/s | inactive |  |  | 15% | > 50 µM | inactive | 1.7 µM |  | Activity [15]: inactive; Activity [16]: Active
5 | N=C(N)NCCC[C@H](NC(=O)c1ccccc1)C(=O)NC(CCCCN)C(=O)NC(C(N)=O)c1ccc(OCc2ccccc2)cc1 (some centres not stated) |  | 50% | < 20% |  |  |  |  |  |  |  |  |  |  | Active | Stabilty ([19]; isolated protein, 2 h): Unstable; inhibition [10]: Active
6 | NC(=O)c1cccc(NC(=O)[C@@H](NC(=O)c2ccc(Oc3ccc(Cl)cc3)cc2)c2ccc(OCc3ccccc3)cc2)c1 |  |  |  |  | 86% |  | inactive |  |  |  | 96 µM | inactive | 0.58 µM |  | selectivity ratio [20]: > 140
7 | NC(=O)c1cccc(NC(=O)[C@@H](NC(=O)c2ccc(Oc3ccc4c(c3)OCO4)cc2)c2ccc(OCc3ccccc3)cc2)c1 | 3.7 µM | 98% | < 20% | 180 µM | 78% | 8 nm/s | inactive | 2.2 µM | 6.8 µM | 8.7% | > 100 µM | inactive | 1.5 µM | Active | 
8 | NC(=O)c1cccc(NC(=O)[C@@H](NC(=O)c2ccc(C(=O)c3ccccc3)cc2)c2ccc(OCc3ccccc3)cc2)c1 | 8.6 µM | 100% | < 20% | 178 µM | 76% | 18 nm/s | inactive | 1.1 µM | 4.6 µM | 8.1% | > 100 µM | inactive | 0.39 µM | Active | remaining at 2 h, 0.1 mg/ml [18]: 70%; metabolised at 2 h, 0.1 mg/ml [19]: 25%; Ki [22]: 3.5 µM
